Assay [1] addresses Hsp90 ATP binding site (Homo sapiens, UniProt P07900). The experiment in a line: ATP binding site competitive FP assay. In a few lines: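 Competition for the Hsp90 ATP site by fluorescence polarization with a fluorescein isothiocyanate–geldanamycin probe. Read at excitation 485 nm and emission 535 nm. Inhibition rate derived by a previously reported method. n = 3 wells, from three independent experiments.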

The target of assay [2] is Hsp90 ATPase activity (Homo sapiens, UniProt P07900). The experiment in a line: Hsp90 ATPase assay. The class given is biochemical. In a few lines: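 Hsp90 ATPase measured with an ADP Hunter Plus kit at 37°C. Compound, Hsp90 (5 μM as added) and ATP (100 μM as added) combined in equal parts for 1 h. Background taken without protein or compound; protein alone set as 100% activity. n = 3 wells, from three independent experiments.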

In assay [3] the target is Hsp90-Cdc37 PPI (Homo sapiens, UniProt P07900). The experiment in a line: Hsp90-Cdc37 HTRF assay. As to conditions: dose-dependent. The assay is classed as binding. A digest of the protocol:
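His-tagged Hsp90 and GST-tagged Cdc37 premixed at 80 nM final in PBS with 200 mM KF, pH 7.4. Twofold dilutions of test compound (seven concentrations) added for 1 h at 37°C. HTRF read at excitation 320 nm, emission 665 and 620 nm; ratio = (665/620) × 10,000. n = 3 wells, from three independent experiments.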
For orientation: In TR-FRET formats the signal depends on donor and acceptor labels being close together.

For assay [4], the target named is Cdc37, wild type (UniProt Q16543). The experiment in a line: ITC. On the technique in general: Isothermal titration calorimetry measures the heat released or taken up as one component is titrated into another.
Assay [5] deals with Cdc37 R246A mutant (UniProt Q16543). The experiment in a line: ITC.
Assay [6] deals with Cdc37 Q208A mutant (UniProt Q16543). The experiment in a line: ITC.

Broadly, the IC50 is the concentration at which inhibition is half-maximal. Broadly, the Kd is the free concentration of one partner at which half of the binding sites on the other are occupied at equilibrium, for simple one-to-one binding. A higher Kd goes with a looser complex.

Cdc37, wild type, sequence (Q16543 whole entry): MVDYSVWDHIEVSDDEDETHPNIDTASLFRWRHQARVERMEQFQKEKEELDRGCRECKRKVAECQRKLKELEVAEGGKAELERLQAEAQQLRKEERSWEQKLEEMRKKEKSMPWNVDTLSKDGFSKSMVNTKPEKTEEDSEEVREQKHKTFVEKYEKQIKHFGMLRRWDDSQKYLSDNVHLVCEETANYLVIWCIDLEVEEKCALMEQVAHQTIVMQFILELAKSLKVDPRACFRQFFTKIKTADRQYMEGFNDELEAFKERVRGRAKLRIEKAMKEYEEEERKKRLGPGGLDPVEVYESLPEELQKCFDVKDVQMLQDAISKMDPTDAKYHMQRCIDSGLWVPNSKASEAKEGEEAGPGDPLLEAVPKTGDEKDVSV
Cdc37 R246A mutant, sequence (Q16543 whole entry R246A): as the sequence (Q16543 whole entry) above, with R246A counted along it
Cdc37 Q208A mutant, sequence (Q16543 whole entry Q208A): as the sequence (Q16543 whole entry) above, with Q208A counted along it

Turning to `CC(C)c1cc(C(=O)N2Cc3ccc(CN4CCN(C)CC4)cc3C2)c(O)cc1O` [AT13387], the IC50 was 0.012 µM in assay [1] and 0.16 µM in assay [2]. Besides, the “inhibition of Hsp90-Cdc37 binding (IC50)” value in assay [3] is on record as “no activity”.

In assay [4], “Hsp90 R46A mutant (from UniProt P07900 1-732) (natural protein)” came in with a Kd of 8.85 µM.

Take “Heat shock protein 90 (Hsp90), wild type, His-tagged (from UniProt P07900 1-732) (natural protein)”: the Kd in assay [4] came to 2.17 µM; in assay [5], 6.02 µM; in assay [6], 3.51 µM.

In assay [4], “Hsp90 Y61A mutant (from UniProt P07900 1-732) (natural protein)” came in with a Kd of 6.85 µM. This counts as single-digit micromolar.

The record behind these values is publication PMC6750927 (Science Advances, 2019).
